Data taken from ChEMBL document CHEMBL3596171, “Interrogating alkyl and arylalkylpolyamino (bis)urea and (bis)thiourea isosteres as potent antimalarial chemotypes against multiple lifecycle forms of Plasmodium falciparum parasites” (Bioorg Med Chem, 2015).
Calls of active or inactive are those of the source. The calls are words filed in the database; no cut-off is given here.

Assays:
[1] = (§1) Cytotoxicity against human HepG2 cells assessed as inhibition of cell growth after 48 hrs by LDH assay; format: cell-based; conditions: HepG2 cells
Plasmodium falciparum [2] = test: Resistance index, ratio of IC50 for asexual intraerythrocytic ring stage of chloroquine-resistant Plasmodium falciparum W2 infected in human O+ erythrocytes to IC50 for asexual intraerythrocytic ring stage of chloroquine-sensitive Plasmodium falciparum 3D7 infected in human O+ erythrocytes; format: functional
Plasmodium falciparum [3] = test: Antiplasmodial activity against asexual intraerythrocytic ring stage of antifolate-resistant Plasmodium falciparum HB3 infected in human O+ erythrocytes assessed as inhibition of parasitic proliferation after 96 hrs by SYBR Green-1 based fluorescence assay; format: functional, organism-based; conditions: HB3, 96 h
[4] = Selectivity index, ratio of GI50 for human HepG2 cells to IC50 for asexual intraerythrocytic ring stage of chloroquine-sensitive Plasmodium falciparum 3D7 infected in human O+ erythrocytes; format: functional
HepG2 [5] = test: as §1; format: cell-based; conditions: hepg2, 48 h
Plasmodium falciparum [6] = test: Plasmocidal activity against intraerythrocytic early trophozoitic stage of chloroquine-sensitive Plasmodium falciparum 3D7 infected in human O+ erythrocytes assessed as cessation of nuclear division at IC90 after 24 hrs by SYBR Green I-based flow cytometry; format: functional, organism-based
Plasmodium falciparum [7] = test: Antiplasmodial activity against asexual intraerythrocytic ring stage of chloroquine-sensitive Plasmodium falciparum 3D7 infected in human O+ erythrocytes assessed as inhibition of parasitic proliferation after 96 hrs by SYBR Green-1 based fluorescence assay; format: functional, organism-based; conditions: 3D7, 96 h
Plasmodium falciparum [8] = test: Antiplasmodial activity against asexual intraerythrocytic ring stage of chloroquine-resistant Plasmodium falciparum W2 infected in human O+ erythrocytes assessed as inhibition of parasitic proliferation after 96 hrs by SYBR Green-1 based fluorescence assay; format: functional, organism-based; conditions: W2, 96 h
Plasmodium falciparum [9] = test: Plasmocidal activity against intraerythrocytic chloroquine-sensitive Plasmodium falciparum 3D7 infected in human O+ erythrocytes assessed as inhibition of parasitic proliferation at IC90 after 24 to 96 hrs by flow cytometry; format: functional, organism-based
Plasmodium falciparum [10] = test: Gametocytocidal activity against Plasmodium falciparum NF54-Mal8p1.16-GFP-Luc late (4 to 5) gametocyte assessed as inhibition of parasite viability at 5 uM after 48 hrs by luciferase reporter assay; format: functional, organism-based
How it was run: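 NF54 luciferase reporter line; gametocytogenesis induced in glucose-free medium under hypoxia without shaking, with daily medium changes. Mature stage IV/V gametocytes were used on day 10, at 2% gametocytemia and 2% hematocrit. Compound at 5 µM for 48 h, hypoxic, 37 °C, in triplicate; three biological repeats. Read-out was luciferase in lysates with luciferin substrate.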

HepG2 [11] = test: Cytotoxicity against human HepG2 cells assessed as cell viability at 5000XIC50 for Plasmodium falciparum 3D7 after 48 hrs by LDH assay; format: cell-based; conditions: hepg2, 48 h
Plasmodium falciparum [12] = test: Plasmocidal activity against intraerythrocytic chloroquine-sensitive Plasmodium falciparum 3D7 infected in human O+ erythrocytes assessed as cessation of nuclear division measured as proportion of schizonts containing >2N nuclear content at IC90 after 96 hrs by SYBR Green I-based flow cytometry; format: functional
Plasmodium falciparum [13] = test: (§2) Plasmocidal activity against intraerythrocytic chloroquine-sensitive Plasmodium falciparum 3D7 infected in human O+ erythrocytes assessed as irreversible inhibition of parasitic viability at 10XIC90 pulsed with compound for 12 hrs followed by drug wash-out measured after 36 hrs by SYBR Green 1 based flow cytometry; format: functional, organism-based
How it was run: (§3)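 Cultures were washed once in RPMI 1640 and diluted 1:40. Proliferation followed at set times over 36 h by SYBR Green I DNA fluorescence.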

[14] = Inhibition of NP-40-mediated beta-hematin formation at >400 uM after 5 hrs by pyridine-ferrichrome method; format: functional
How it was run: (§4)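 NP-40 detergent (305.5 µM), water and DMSO mixed with compound over a concentration range. Incubated 5 h at 37 °C with hematin in 1 M acetate buffer, pH 4.8, with occasional shaking. β-Hematin measured by the pyridine-ferrichrome method, absorbance at 405 nm. Three biological repeats in triplicate.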

Plasmodium falciparum [15] = test: Plasmocidal activity against intraerythrocytic early trophozoitic stage of chloroquine-sensitive Plasmodium falciparum 3D7 infected in human O+ erythrocytes assessed as non-progressive pyknotic phenotype with apparently dying morphology at IC90 measured over 48 hrs single lifecycle by Giemsa staining based microscopy; format: functional, organism-based
Plasmodium falciparum [16] = test: as §2, with “IC90” for “10XIC90”; format: functional; how it was run: as §3
Plasmodium falciparum [17] = test: Plasmocidal activity against intraerythrocytic chloroquine-sensitive Plasmodium falciparum 3D7 infected in human O+ erythrocytes assessed as cessation of nuclear division measured as proportion of schizonts containing 2N nuclear content at IC90 after 96 hrs by SYBR Green I-based flow cytometry; format: functional
Plasmodium falciparum [18] = test: Plasmocidal activity against intraerythrocytic chloroquine-sensitive Plasmodium falciparum 3D7 infected in human O+ erythrocytes assessed as cessation of nuclear division measured as proportion of rings/trophozoites containing 1N nuclear content at IC90 after 96 hrs by SYBR Green I-based flow cytometry
Plasmodium falciparum [19] = test: Antiplasmodial activity against chloroquine-resistant Plasmodium falciparum Dd2; format: functional, organism-based
[20] = Inhibition of NP-40-mediated beta-hematin formation at 1 mM after 5 hrs by pyridine-ferrichrome method; format: functional; how it was run: as §4
[21] = Inhibition of NP-40-mediated beta-hematin formation after 5 hrs by pyridine-ferrichrome method; format: functional

SMILES | Ratio IC50 (Plasmodium falciparum [2]) | IC50 (Plasmodium falciparum [3]) [µM] | Selectivity Index [4] | GI50 (HepG2 [5]) [µM] | IC50 (Plasmodium falciparum [7]) [µM] | IC50 (Plasmodium falciparum [8]) [µM] | other results
S=C(NCCCNCCCCCCNCCCNC(=S)NC(c1ccccc1)c1ccccc1)NC(c1ccccc1)c1ccccc1 | 1.2 | – | – | – | – | – | GI50 at 48 h [1]: > 200 µM
O=C(NCCCNCCCCCNCCCNC(=O)NCC(c1ccccc1)c1ccccc1)NCC(c1ccccc1)c1ccccc1 | 0.64 | 0.04 | 3375 | 94.5 | 0.028 | 0.018 | Activity (Plasmodium falciparum [6]): Active; inhibition (Plasmodium falciparum [9]): Active
S=C(NCCCNCCCCCNCCCNC(=S)NCCC(c1ccccc1)c1ccccc1)NCCC(c1ccccc1)c1ccccc1 | 0.54 | 0.062 | 666 | 50.6 | 0.076 | 0.041 | inhibition (Plasmodium falciparum [10]): Active
O=C(NCCCNCCCCCCCNCCCNC(=O)NCC(c1ccccc1)c1ccccc1)NCC(c1ccccc1)c1ccccc1 | 1.4 | – | – | – | – | – | –
O=C(NCCCNCCCCCCNCCCNC(=O)Nc1ccccc1)Nc1ccccc1 | 0.3 | – | – | – | – | – | –
N=C(N)NCCCNCCCCNCCCNC(=N)N | – | 14.2 | – | – | 80 | – | –
O=C(NCCCNCCCCCNCCCNC(=O)Nc1ccccc1)Nc1ccccc1 | 0.2 | 0.177 | >5000 | – | 0.246 | 0.049 | Activity (HepG2 [11]): 100%
N=C(N)NCCCNCCCNCCCNC(=N)N | – | 110 | – | – | 147 | – | –
O=C(NCCCNCCCCCCCNCCCNC(=O)NC(c1ccccc1)c1ccccc1)NC(c1ccccc1)c1ccccc1 | 1.7 | – | – | – | – | – | GI50 at 48 h [1]: > 200 µM
O=C(NCCCNCCCCCNCCCNC(=O)NCCC(c1ccccc1)c1ccccc1)NCCC(c1ccccc1)c1ccccc1 | 1.2 | 0.056 | 5090 | 153 | 0.03 | 0.036 | Activity (Plasmodium falciparum [12]): 2%; Activity (Plasmodium falciparum [6]): Active; inhibition (Plasmodium falciparum [13]): Active; inhibition [14]: Active; Activity (Plasmodium falciparum [15]): Active; inhibition (INH) (Plasmodium falciparum [16]): >40%; Activity (Plasmodium falciparum [17]): 10%; inhibition (Plasmodium falciparum [9]): Active; Activity (Plasmodium falciparum [18]): 88%
S=C(NCCCNCCCCCCNCCCNC(=S)NCc1ccccc1)NCc1ccccc1 | 1.9 | – | – | – | – | – | GI50 at 48 h [1]: > 200 µM
S=C(NCCCNCCCCCNCCCNC(=S)NC(c1ccccc1)c1ccccc1)NC(c1ccccc1)c1ccccc1 | 0.51 | 0.075 | 659 | 44.8 | 0.068 | 0.035 | inhibition (Plasmodium falciparum [10]): Active
O=C(NCCCNCCCCCCCNCCCNC(=O)NCCC(c1ccccc1)c1ccccc1)NCCC(c1ccccc1)c1ccccc1 | 1.13 | – | – | – | – | – | –
C(CCCNCCCNCC1CCCCCC1)CCCNCCCNCC1CCCCCC1 | – | – | – | – | 0.11 | – | IC50 (Plasmodium falciparum [19]): 0.12 µM
S=C(NCCCNCCCCNCCCNC(=S)NCc1ccccc1)NCc1ccccc1 | – | – | – | – | – | – | GI50 at 48 h [1]: > 200 µM
N=C(N)NCCCNCCCCCCCNCCCNC(=N)N | – | 70.3 | – | – | – | – | –
O=C(NCCCNCCCCCNCCCNC(=O)NC(c1ccccc1)c1ccccc1)NC(c1ccccc1)c1ccccc1 | 0.43 | 0.065 | 5113 | 240 | 0.047 | 0.02 | –
O=C(NCCCNCCCCCNCCCNC(=O)NCc1ccccc1)NCc1ccccc1 | 0.22 | 0.593 | 2456 | 1950 | 0.793 | 0.171 | inhibition [20]: inactive
S=C(NCCCNCCCCCNCCCNC(=S)NCC(c1ccccc1)c1ccccc1)NCC(c1ccccc1)c1ccccc1 | 1.18 | 0.056 | 1305 | 52.2 | 0.04 | 0.047 | IC50 [21]: 16.7 µM
S=C(NCCCNCCCCCNCCCNC(=S)NCc1ccccc1)NCc1ccccc1 | 0.17 | 0.178 | >5000 | – | 0.249 | 0.042 | Activity (HepG2 [11]): 100%
